ChEMBL document CHEMBL2034823, “Synthesis and antiviral activity of certain second generation methylenecyclopropane nucleosides” (Bioorg Med Chem, 2012)

Key:
[1] = Cytotoxicity against human HFF cells after 3 to 8 days by crystal voilet staining; format: cell-based
Summary of the method: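 Uninfected HFF cells exposed to the same concentrations as in the CPE assays (3 days for HSV, 7 for VZV, […]). Stained with crystal violet. CC50 is the concentration reducing cell number by 50%. Duplicate wells.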

Human betaherpesvirus 5 = assay: Antiviral activity against HCMV infected in human HFF cells assessed as reduction in cytopathic effect after 8 days by plaque reduction assay; format: functional, organism-based; settings: Human betaherpesvirus 5, HFF, 192 h
Summary of the method: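 HFF monolayers seeded 2 days ahead and infected with AD169 at about 30 plaques per well, with 1 h adsorption. Compound was then added in MEM with 2% FBS, L-glutamine, penicillin, gentamycin and pooled human gamma globulin. After 8 days, neutral red stain and plaque counts by stereomicroscope. EC50 interpolated. Duplicate wells.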

[2] = Cytotoxicity against human MOLT3 cells after 7 days by Cell-Titer Glo assay; format: cell-based, MOLT-3
Summary of the method: (§1)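 Uninfected Akata, BCBL1, HSB-2 or MOLT-3 cells incubated with compound for seven days under the matching antiviral-assay conditions. CellTiter-Glo added and luminescence read. CC50 is the concentration reducing cell number by 50%.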

Human alphaherpesvirus 1 = assay: Antiviral activity against HSV-1 infected in human HFF cells assessed as reduction in cytopathic effect after 3 days by crystal violet staining; format: functional, organism-based; settings: Human alphaherpesvirus 1, HFF, 72 h
Summary of the method: (§2)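 Compound diluted over HFF monolayers, then HSV-1 (E-377) or HSV-2 (MS) added at MOI about 0.01 PFU/cell. Held 3 days in humidified 5% CO2. Stained 4 h with 0.1% crystal violet in formalin, rinsed, dried 24 h, and absorbance read at 595 nm. EC50 is 50% CPE reduction. Duplicate wells.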

Human alphaherpesvirus 3 = assay: Antiviral activity against VZV infected in human HFF cells assessed as reduction in cytopathic effect after 7 days by crystal violet staining; format: functional, organism-based; settings: Human alphaherpesvirus 3, HFF, 168 h
[3] = Antiviral activity against HHV-6A infected in human HSB2 cells assessed as reduction in viral DNA after 7 days by hybridization assay; format: functional, cell-based, Human herpesvirus 6A; settings: Human betaherpesvirus 6A, HSB2, 168 h
Summary of the method: (§3)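 Compound serially diluted in medium. Uninfected HSB-2 cells were infected with HHV-6A (GS)-infected HSB-2 cells, and Molt-3 cells with HHV-6B (Z29)-infected Molt-3 cells. Incubation 7 days at 37 °C. Lysis in 4.5 M NaCl/1.2 M NaOH, then transfer to nylon membrane. Viral DNA quantified by digoxigenin-probe hybridization and EC50 calculated. Duplicate wells.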

Human gammaherpesvirus 8 = assay: Antiviral activity against HHV-8 infected in human BCBL1 cells assessed as reduction in viral DNA after 7 days by qPCR analysis; format: functional, organism-based; settings: Human gammaherpesvirus 8, BCBL1, 168 h
Summary of the method: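 BCBL1 cells kept in RPMI 1640 with 10% FBS, penicillin, gentamycin and L-glutamine. Lytic infection induced with phorbol 12-myristate 13-acetate, then cells added to triplicate compound dilutions. Incubation 7 days at 37 °C in humidified CO2. EC50 is the concentration halving viral DNA accumulation.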

[4] = Cytotoxicity against human HSB2 cells after 7 days by Cell-Titer Glo assay; format: cell-based, CCRF-HSB-2; summary of the method: as §1
Human gammaherpesvirus 4 = assay: Antiviral activity against EBV Akata infected in human Akata cells assessed as reduction in viral DNA after 72 hrs by hybridization assay; format: functional, organism-based; settings: human gammaherpesvirus 4, Akata
Summary of the method: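 Akata cells kept in RPMI 1640 with 10% FBS, L-glutamine, penicillin and gentamicin. Latent infection was switched to productive by adding goat anti-human IgG, and cells were seeded into compound dilutions made in growth medium. After 72 h the DNA was denatured and blotted onto nylon membrane. Viral DNA was measured with a digoxigenin-labeled probe plus anti-hapten antibody. EC50 is the concentration halving viral DNA. Duplicate wells.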

[5] = Antiviral activity against HHV-6B infected in human Molt3 cells assessed as reduction in viral DNA after 7 days by hybridization assay; format: functional, cell-based, Human herpesvirus 6B; settings: Human betaherpesvirus 6B, MOLT-3, 168 h; summary of the method: as §3
[6] = Cytotoxicity against human BCBL1 cells after 7 days by Cell-Titer Glo assay; format: cell-based; summary of the method: as §1
[7] = Cytotoxicity against human Akata cells after 7 days by Cell-Titer Glo assay; format: cell-based; summary of the method: as §1
Human alphaherpesvirus 2 = assay: Antiviral activity against HSV-2 infected in human HFF cells assessed as reduction in cytopathic effect after 3 days by crystal violet staining; format: functional, organism-based; settings: Human alphaherpesvirus 2, HFF, 72 h; summary of the method: as §2

Row | SMILES | CC50 [1] | IC50 (Human betaherpesvirus 5) | CC50 at 168 h [2] | IC50 (Human alphaherpesvirus 1) | IC50 (Human alphaherpesvirus 3) | IC50 [3] | IC50 (Human gammaherpesvirus 8) | CC50 at 168 h [4] | IC50 (Human gammaherpesvirus 4) | IC50 [5] | CC50 at 168 h [6] | CC50 at 168 h [7] | IC50 (Human alphaherpesvirus 2)
1 | Nc1nc2c(ncn2COC(CO)CO)c(=O)[nH]1 [GANCICLOVIR] | > 300 µM | 2.1 µM | – | – | – | – | – | – | – | – | – | – | –
2 | Nc1nc(N)c2nc[nH]c2n1 [2,6-DIAMINOPURINE] | > 300 µM | > 300 µM | > 20 µM | > 300 µM | > 300 µM | > 20 µM | 30 µM | > 20 µM | 11 µM | 16 µM | 67 µM | > 20 µM | > 300 µM
3 | Nc1nc(N2CCCC2)c2ncn(/C=C3/CC3(CO)CO)c2n1 | > 300 µM | > 300 µM | – | > 300 µM | > 300 µM | > 20 µM | > 20 µM | > 20 µM | > 24 µM | – | > 20 µM | > 24 µM | > 300 µM
4 | CCCCCOc1nc(N)nc2c1ncn2/C=C1/CC1(CO)CO | 259 µM | 0.5 µM | > 20 µM | > 300 µM | > 60 µM | > 20 µM | > 20 µM | > 20 µM | 0.5 µM | > 20 µM | > 20 µM | > 20 µM | > 300 µM
5 | C=CCOc1nc(N)nc2c1ncn2/C=C1/CC1(CO)CO | > 300 µM | 1.1 µM | > 20 µM | > 300 µM | > 300 µM | > 20 µM | 17 µM | > 20 µM | 11 µM | 11.4 µM | > 20 µM | > 20 µM | > 300 µM
6 | Nc1nc(NC2CCCC2)c2ncn(/C=C3/CC3(CO)CO)c2n1 | > 300 µM | > 60 µM | > 20 µM | > 60 µM | > 60 µM | > 20 µM | 63 µM | > 20 µM | > 20 µM | > 20 µM | 71.7 µM | > 20 µM | > 60 µM
7 | Nc1nc(NCc2ccccc2)c2ncn(/C=C3/CC3(CO)CO)c2n1 | > 300 µM | > 60 µM | > 20 µM | > 300 µM | > 60 µM | > 20 µM | – | > 20 µM | > 24 µM | > 20 µM | 19.9 µM | > 24 µM | > 300 µM
8 | CN(C)c1nc(N)nc2c1ncn2/C=C1/CC1(CO)CO | > 300 µM | > 300 µM | – | > 300 µM | 180 µM | > 20 µM | > 20 µM | > 20 µM | > 24 µM | – | > 20 µM | > 24 µM | > 300 µM
9 | Nc1nc2c(ncn2COCCO)c(=O)[nH]1 [ACYCLOVIR] | > 300 µM | – | – | 2.9 µM | – | – | – | – | – | – | – | – | 2.8 µM
10 | CCCNc1nc(N)nc2c1ncn2/C=C1/CC1(CO)CO | > 300 µM | > 300 µM | – | > 300 µM | > 300 µM | > 20 µM | > 20 µM | > 20 µM | > 24 µM | – | > 20 µM | > 24 µM | > 300 µM
11 | CC(C)CSc1nc(N)nc2c1ncn2/C=C1/CC1(CO)CO | > 300 µM | 31 µM | – | > 300 µM | > 50 µM | > 20 µM | > 20 µM | 60 µM | 2.3 µM | – | > 20 µM | > 20 µM | > 300 µM
12 | CC(C)CNc1nc(N)nc2c1ncn2/C=C1/CC1(CO)CO | > 300 µM | > 300 µM | – | > 300 µM | > 300 µM | > 20 µM | > 20 µM | > 20 µM | > 24 µM | – | > 20 µM | > 24 µM | > 300 µM
13 | CCCCCCOc1nc(N)nc2c1ncn2/C=C1/CC1(CO)CO | > 200 µM | 3.9 µM | > 20 µM | > 300 µM | – | > 20 µM | > 20 µM | > 20 µM | 7.3 µM | 9.5 µM | > 20 µM | > 20 µM | > 300 µM
14 | CC(C)Nc1nc(N)nc2c1ncn2/C=C1/CC1(CO)CO | > 300 µM | 160 µM | – | > 300 µM | > 300 µM | > 20 µM | > 20 µM | > 20 µM | > 24 µM | – | > 20 µM | > 24 µM | > 300 µM
15 | Nc1nc(NC2CCCCC2)c2ncn(/C=C3/CC3(CO)CO)c2n1 | > 300 µM | > 300 µM | – | > 300 µM | > 300 µM | > 20 µM | > 20 µM | > 20 µM | > 24 µM | – | > 20 µM | > 24 µM | > 300 µM
16 | Nc1nc(N2CCOCC2)c2ncn(/C=C3/CC3(CO)CO)c2n1 | > 300 µM | > 300 µM | – | > 300 µM | > 300 µM | > 20 µM | > 20 µM | > 20 µM | > 24 µM | – | > 20 µM | > 24 µM | > 300 µM
